High-throughput results from PubChem BioAssay.
hiPSC survival: hiPSC single-cell survival enhancement. ATPlite luminescence; 100% = ROCK inhibitor wells, 0% = DMSO. survival enhancement, % at 20 µM. 0.044% of 360,000 active; in the data active means survival enhancement above about 18%;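 further: cells exposed to compounds for 16 hours before the ATP read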
SENP1 FRET inh: inhibitors of human SENP1 SUMO protease catalytic domain; Q9P0U3; recombinant SENP1 catalytic domain, CyPet-SUMO1-YPet FRET cleavage; inhibition, % at 10 µM; 0.21% of 360,000 active;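 active means inhibition at least 30% at 10 µM, raw YFP signal under a set limit, fluorescence ratio 0.5 to 1.5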
Target sequence (Q9P0U3 419-644 limits assumed): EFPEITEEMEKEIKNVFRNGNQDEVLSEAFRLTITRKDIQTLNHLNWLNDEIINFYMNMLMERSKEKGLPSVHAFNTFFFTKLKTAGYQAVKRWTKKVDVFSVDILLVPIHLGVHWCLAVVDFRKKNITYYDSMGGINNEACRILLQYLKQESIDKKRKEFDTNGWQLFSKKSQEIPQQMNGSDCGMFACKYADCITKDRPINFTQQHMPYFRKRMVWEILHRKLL
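system = hSENP1 catalytic domain, recombinant | reagent = SFCypet-SUMO1-SFYpet substrate at 25 nM | doses = one dose per compound, 10 µM, 0.5% DMSO | incubation = enzyme reaction for 50 min at room temperature, dark | measured by = FRET, CFP and YFP emission | controls = no-enzyme low, enzyme-DMSO high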
FAS-TE inh: blocks the thioesterase domain of human fatty acid synthase; P49327; recombinant FAS-TE, OMFH fluorogenic substrate, fluorescence endpoint; inhibition, % at 15 µM; 0.67% of 360,000 active; AID 602261;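 active means compounds whose normalised, plate-corrected inhibition of enzyme fluorescence in the single-dose primary screen is 50% or more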
ABCB6 inh 2: blocks the human ABCB6 transporter | fluorescence ratio to DMSO, % at 10 µM | AID 602162 | K562-ABCB6 porphyrin accumulation, flow cytometry, 1 h; hits give low values | Q9NP58 | 0.19% of 360,000 active;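 active means fluorescence ratio to DMSO below 75%, the collection mean minus 3 SD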;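 further: signal is porphyrin accumulated inside mitochondria; lower ratio means ABCB6 inhibition with less porphyrin fluorescence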
SENP1 inh conf: SENP1 (human) inhibition, single concentration confirmation | shares compounds with SENP1 FRET inh | recombinant SENP1, CyPet-SUMO1-YPet FRET cleavage | inhibition, % at 10 µM | 34% of 520 active | AID 651678; in the data active means inhibition mostly above about 35%, no sharp cut-off; inactive means mostly below about 32%
SENP1 kin conf: confirmation of human SENP1 SUMO protease inhibitors, kinetic | 26% of 520 active | recombinant SENP1, CyPet-SUMO1-YPet FRET kinetic cleavage | inhibition, % at 10 µM | shares compounds with SENP1 FRET inh; in the data active means inhibition mostly above about 32%, no sharp cut-off; inactive means mostly below about 29%
Large screens that a line does not name were inactive (follow-up assays come after a bar, where shown). In the library only some 1.1% were active in any assay of this set; here they are far more common.

Cn1c(=O)oc2cc(S(=O)(=O)NCc3ccc(C(=O)O)cc3)ccc21	SENP1 FRET inh 28.3 | SENP1 inh conf inactive | SENP1 kin conf inactive
CCOc1ccc(NC(=O)c2cc(S(=O)(=O)N3CCOCC3)cn2C)cc1	none
COc1ccc(-c2ccc(OC)c([C@H]3[C@H]4C=CC[C@@H](C)[C@@H]4C(=O)N3Cc3ccccc3)c2)cc1OC	none
Cc1ccc(NC2=C(C(=O)c3ccccc3)N(C)S(=O)(=O)c3ccccc32)cc1	SENP1 FRET inh 32.5 | SENP1 inh conf 34.6 | SENP1 kin conf inactive
Cc1ccc(-n2cc(-c3ccc([N+](=O)[O-])cc3)[nH]c2=S)c(C)c1	SENP1 FRET inh 62.9 | SENP1 inh conf 41.9 | SENP1 kin conf 33.2
NC(N)=NCCCS(=O)(=O)Nc1ccc(Nc2c3ccccc3nc3cc([N+](=O)[O-])ccc23)cc1	SENP1 FRET inh 51.2 | SENP1 inh conf inactive | SENP1 kin conf inactive
Cc1occc1-c1nnc(SCC(=O)Nc2ccccc2-c2ccccc2)n1C	none
Cc1c(NN=C(C#N)C#N)c(=O)n(-c2ccccc2)n1C	SENP1 FRET inh 46.5 | SENP1 inh conf inactive | SENP1 kin conf inactive
Cc1ccnc(NC(=O)COC(=O)c2ccc(F)cc2F)n1	none
CCCn1c(=N)c(S(=O)(=O)c2ccccc2)cc2c(=O)n3ccccc3nc21	none
CC(=O)NC1CC2CCCC(C1)N2C(=O)Nc1ccc(Cl)cc1 (stereo not drawn)	none
O=C(c1cccc(NS(=O)(=O)c2ccc(F)c(F)c2)c1)N1CCCCC1	none
Cc1cccc2sc(NC(=O)c3cccc(S(=O)(=O)N4CCc5ccccc54)c3)nc12	none
COc1ccccc1C1C2=C(N=c3s/c(=C/c4cccc(OCC(=O)O)c4)c(=O)n31)c1ccccc1CC2 (stereo not drawn)	SENP1 FRET inh 35.6 | SENP1 inh conf 44.3 | SENP1 kin conf inactive
CCOC(=O)/C(C#N)=C/c1cc2ccc(C)cc2nc1Cl	none
Cc1ccc(Cn2nnc3c(=O)[nH]c(C4CCN(C(=O)Cc5cccs5)CC4)nc32)cc1	none
COc1cc(NC(=O)C2(C)CCCN2C)cc(OC)c1OC (stereo not drawn)	none
CC(C)(C)OC(=O)N/N=C/c1ccc(N2CCOCC2)s1	SENP1 FRET inh 43.5 | SENP1 inh conf 64.4 | SENP1 kin conf 43.4
Nc1nc(N)c2sc3nc(C(F)(F)F)cc(C(F)(F)F)c3c2n1	SENP1 FRET inh 67.9 | SENP1 inh conf 34.5 | SENP1 kin conf inactive
CCOC(=O)/C(C#N)=C/c1cc2ccccc2nc1N1CCOCC1	SENP1 FRET inh 67.1 | SENP1 inh conf inactive | SENP1 kin conf inactive
O=C(/C=C/[C@H]1O[C@@H](n2cnc3c(NC(=O)c4ccccc4)ncnc32)[C@H](O)[C@@H]1O)NCC1CCCCC1	none
Cc1ccnc(NC(=O)CCC(=O)c2cc(C)sc2C)c1	SENP1 FRET inh 38.2 | SENP1 inh conf inactive | SENP1 kin conf inactive
CC1=CC(=O)C=C/C1=C(/c1ccc(O)cc1C)c1ccccc1S(=O)(=O)O	SENP1 FRET inh 35.9 | SENP1 inh conf inactive | SENP1 kin conf inactive
CCOc1ccc(/C=C/C(=O)Nc2ccc(OC)cc2[N+](=O)[O-])cc1	SENP1 FRET inh 70.1 | SENP1 inh conf 51.6 | SENP1 kin conf 34.0
CCc1ccccc1N1CC(C(=O)Nc2cc(S(=O)(=O)N3CCCC3)ccc2Cl)CC1=O (stereo not drawn)	none
Cc1cccc(-n2c(SCc3cc(=O)n4ccsc4n3)nc3ccccc32)c1	SENP1 FRET inh 31.4 | SENP1 inh conf 39.8 | SENP1 kin conf inactive
COc1ccc(-c2ccccc2C2=CC(=O)CC(C)(C)C2=O)cc1	SENP1 FRET inh 32.8 | SENP1 inh conf inactive | SENP1 kin conf inactive
Cn1c(Cc2ccccc2)nnc1SCc1cc(=O)n2ccsc2n1	none
Cc1cc(NC(=O)CSc2nc3c(C)ccc(C)c3cc2C#N)no1	SENP1 FRET inh 68.2 | SENP1 inh conf inactive | SENP1 kin conf inactive
CC(/C=N/NC(=O)c1ccccc1F)=C\c1ccccc1	none
O=C(C[n+]1cccc2ccccc21)c1ccc(Cl)cc1	SENP1 FRET inh 42.7 | SENP1 inh conf inactive | SENP1 kin conf inactive
O=C1CCCC2=C1Sc1ccc(Cl)cc1N2	SENP1 FRET inh 72.1 | SENP1 inh conf 93.3 | SENP1 kin conf 50.3
Nc1cc2c([N+](=O)[O-])cccc2o1	SENP1 FRET inh 63.0 | SENP1 inh conf inactive | SENP1 kin conf inactive
Cc1nn(-c2ccccc2)c2nc(C(Cl)(Cl)Cl)[nH]c(=O)c12	none
CSC1=C(C#N)C(=O)NC(c2ccc(Cl)cc2)S1 (stereo not drawn)	none
CC1=C(C(N)=O)S(=O)(=O)c2ccccc21	SENP1 FRET inh 47.0 | SENP1 inh conf 47.2 | SENP1 kin conf inactive
COc1ccccc1-n1cc(-c2ccc([N+](=O)[O-])cc2)[nH]c1=S	SENP1 FRET inh 42.7 | SENP1 inh conf inactive | SENP1 kin conf inactive
C=CCn1c(SCC(=O)NCCOC)nnc1-c1cc2c(s1)CCC(CC)C2 (stereo not drawn)	none
COc1ccccc1NC(=O)CON=C(N)CC(=O)NC1CCCCC1	SENP1 FRET inh 54.8 | SENP1 inh conf 50.7 | SENP1 kin conf 45.8
CC1(C(=O)NS(=O)(=O)c2ccccc2)CCN1C(=O)C1(c2ccccc2)CCCC1 (stereo not drawn)	none
O=C(COC(=O)CCc1ccccc1)NCc1ccc2c(c1)OCO2	SENP1 FRET inh 32.0 | SENP1 inh conf inactive | SENP1 kin conf inactive
COc1cc2cc(C)c(SCC(=O)N3CCOCC3)nc2cc1OC	SENP1 FRET inh 32.5 | SENP1 inh conf inactive | SENP1 kin conf inactive
COc1cccc(-c2nnc(-c3ccc(C)o3)o2)c1	none
O=C(NCCS(=O)(=O)N1CCN(c2ccccc2F)CC1)c1cccs1	none
COc1ccc(Nc2cc(C)nc3ncnn23)cc1Cl	SENP1 FRET inh 29.2 | SENP1 inh conf 34.6 | SENP1 kin conf inactive
CC(C)C[C@@H](CN)NC(=O)c1nc[nH]c1C(=O)N[C@@H](C)C(=O)CNC[C@H](C)NC(=O)c1nc[nH]c1C(=O)N[C@@H](CC(C)C)C(=O)O	none
COc1cccc(C2C3=C(N=c4s/c(=C\c5cccc(O)c5)c(=O)n42)c2ccccc2CC3)c1OC (stereo not drawn)	SENP1 FRET inh 49.5 | SENP1 inh conf inactive | SENP1 kin conf inactive
Fc1ccc(C2=CC(c3cccs3)n3nnnc3N2)cc1 (stereo not drawn)	SENP1 FRET inh 33.4 | SENP1 inh conf inactive | SENP1 kin conf inactive
CCCSc1nc2sc3c(c2c(=O)[nH]1)CC(C)(CC)OC3 (stereo not drawn)	none
CC(C)c1nnc(NC(=O)CCC(=O)Nc2ccc3cn[nH]c3c2)s1	none
CC(C)(C)N=Cc1c(O)ccc2oc3c(c12)CCCC3	SENP1 FRET inh 30.9 | SENP1 inh conf inactive | SENP1 kin conf inactive
COc1cccc(CNC(=O)C2CSC3(C)CCC(=O)N23)c1 (stereo not drawn)	SENP1 FRET inh 38.5 | SENP1 inh conf inactive | SENP1 kin conf inactive
O=C(Nc1cccc(OC(F)(F)F)c1)[C@@H]1O[C@H](CO)[C@H](O)[C@H](O)[C@H]1O	none
S=c1nc(-c2ccc(Cl)cc2)[nH][nH]1	none
